The species named for data set [1] is Homo sapiens. Nature of the data set: Inhibition of constitutive proteasome 20S subunit beta5c in human RBC assessed as substrate hydrolysis using suc-LLVY-AMC as substrate measured for 120 mins by fluorescence analysis.
The species named for data set [2] is Homo sapiens. Put plainly: Ratio of Kinact/Ki for immunoproteasome-20S subunit beta5i in human PBMC to Kinact/Ki for constitutive proteasome 20S subunit beta5c in human RBC.
Data set [3] addresses T1, Proteasome subunit beta type-8 (Homo sapiens) (UniProt P28062).
T1 sequence (whole entry): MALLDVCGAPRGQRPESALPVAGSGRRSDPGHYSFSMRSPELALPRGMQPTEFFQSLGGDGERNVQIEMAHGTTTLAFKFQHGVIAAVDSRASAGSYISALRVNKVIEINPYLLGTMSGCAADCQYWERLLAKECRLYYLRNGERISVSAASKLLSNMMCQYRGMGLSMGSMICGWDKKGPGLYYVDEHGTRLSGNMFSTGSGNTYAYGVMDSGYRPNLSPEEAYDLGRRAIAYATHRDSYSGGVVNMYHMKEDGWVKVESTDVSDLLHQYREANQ
Nature of the data set: Inhibition of immunoproteasome-20S subunit beta5i in human PBMC assessed as substrate hydrolysis using suc-LLVY-AMC as substrate by fluorescence analysis. The conditions noted are these: TDE = time-dependent effect. Put shortly:
(§1)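 Purified human i-20S preincubated with inhibitor for 15 min before suc-LLVY-AMC was added; inhibitor ranged from 9.8 nM to 100 μM. AMC fluorescence release read. IC50 from the concentration–response; where β2i/β1i inhibition exceeded 80% at 100 μM, IC50 was also determined.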

Data set [4] addresses T1, Proteasome subunit beta type-8 (Homo sapiens). Nature of the data set: Ratio of Kinact to Ki for immunoproteasome-20S subunit beta5i in human PBMC using suc-LLVY-AMC as substrate measured for 120 mins by fluorescence analysis. Put shortly:
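Progress curves of hu i-20S suc-LLVY-AMC hydrolysis recorded at several inhibitor concentrations. kobs for each curve fitted to equation I. kobs plotted against inhibitor concentration and fitted hyperbolically (two-step mechanism) to give kinact/KI.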

Data set [5] has the same target. Nature of the data set: (§2) Inhibition of immunoproteasome-20S subunit beta5i in human PBMC assessed as substrate hydrolysis using suc-LLVY-AMC as substrate measured for 120 mins by fluorescence analysis.
The target in data set [6] is T2, Proteasome subunit beta type-8 (Homo sapiens, UniProt P28062).
T2 sequence (P28062 whole entry): T1 sequence (whole entry)
The description is as §2.

Another data set addresses 26S proteasome. Nature of the data set: Inhibition of chymotrypsin-like activity of 26S proteasome in intact human Karpas 1106p cells assessed as substrate hydrolysis using Suc-LLVY-(D)-aminoluciferin as substrate after 3 hrs by cell-based Proteasome-Glo assay. Put shortly: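 Intact Karpas 1106p cells, a human lymphoma line that expresses i-20S constitutively without IFN-γ or TNF-α stimulation. 26S proteasome activity read by cell-based Proteasome-Glo luminescence over a range of inhibitor concentrations. EC50 derived from the dose–response.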

Data set [7] has as its target T1, Proteasome subunit beta type-8 (Homo sapiens). Nature of the data set: Inhibition of immunoproteasome 20S subunit beta5i in human Karpas 1106p cell extract at 1 uM. Put shortly: (§3)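 Cell-free extracts of Karpas 1106p cells incubated with inhibitor at various concentrations. β5i activity in the lysate then measured; reported as percent inhibition at each concentration.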

Data set [8] has the same target. Nature of the data set: Inhibition of immunoproteasome 20S subunit beta5i in human Karpas 1106p cell extract at 100 uM. Put shortly: as §3
Data set [9] can be described thus: Half life of the compound in RPMI medium at 75 uM by UPLC/MS analysis. Format: physicochemical. Put shortly:
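Stability measured in tissue culture medium; reported as t1/2 in minutes.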

Data set [10] has as its target T1, Proteasome subunit beta type-8 (Homo sapiens). Put plainly: Inhibition of immunoproteasome 20S subunit beta5i in human Karpas 1106p cell extract at 10 uM. The method in brief: as §3
Data set [11] shares this target. Nature of the data set: Inhibition of immunoproteasome 20S subunit beta5i in human Karpas 1106p cells assessed as accumulation of polyubiquitinylated proteins at 2.5 to 25 uM after 4 hrs by western blot analysis. Format: cell-based. Put shortly: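 Karpas 1106p cells treated with inhibitor at the indicated concentrations for 4 h at 37 °C. Polyubiquitinated proteins then detected by Western blot.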
On the technique in general: A western blot detects proteins with antibodies after separation by electrophoresis.

Data set [12] shares this target. The conditions noted are these: 10 to 100 nM.
The target is the same in data set [13]. The conditions noted are these: 1 nM.
The target in data set [14] is T2, Proteasome subunit beta type-8. Put plainly: Inhibition of immunoproteasome-20S subunit beta5i in human PBMC assessed as substrate hydrolysis using suc-LLVY-AMC as substrate preincubated for 15 mins prior to substrate challenge measured for 120 mins by fluorescence analysis. Put shortly: as §1

Calls of active or inactive are those of the source. The rule behind the calls is not given here.

Consider 18 compounds from ChEMBL document CHEMBL3259678 (ACS Med Chem Lett, 2014).

For `O=c1oc(-c2cccc(-c3ccccc3)c2)ns1`, the Ratio in the data set listed under Homo sapiens [1] was 0.4 M⁻¹ s⁻¹; in the data set listed under Homo sapiens [2], 420; in [4], 168 M⁻¹ s⁻¹. Also, in data set [3], the inhibition (commonly the percentage by which the read-out fell short of the control) is “tde”. For the same compound, in data set [5], the Kinact is 0.001 s⁻¹. In addition, the Ki (commonly the dissociation constant of the complex between target and ligand, obtained from inhibition or displacement) in [6] is 6000 nM.

`O=c1oc(-c2ccc3[nH]ccc3c2)ns1`: the Ratio in the data set listed under Homo sapiens [1] came to 0.13 M⁻¹ s⁻¹; in the data set listed under Homo sapiens [2], 1730; in [4], 225 M⁻¹ s⁻¹. Besides, in data set [3], the inhibition result is “tde”. For the same compound, the Kinact in data set [5] stood at 0.00026 s⁻¹. For the same compound, the Ki in data set [6] is 1100 nM.

As for `O=c1oc(-c2ccccc2C(F)(F)F)ns1`, the Ratio in the data set listed under Homo sapiens [1] is 1.6 M⁻¹ s⁻¹; in the data set listed under Homo sapiens [2] it was 117; in data set [4], 187 M⁻¹ s⁻¹. In [3], the inhibition entry was “tde”. In data set [5], the Kinact was 0.00033 s⁻¹. Also, in data set [6], the Ki came to 1800 nM.

On to `CC(=O)Nc1cccc(-c2nsc(=O)o2)c1`, for which the Ratio in the data set filed under Homo sapiens [1] is 3.2 M⁻¹ s⁻¹; in the data set listed under Homo sapiens [2], 26; in data set [4], 83 M⁻¹ s⁻¹. In addition, the EC50 (in general, the concentration at which the effect is half-maximal) on 26S proteasome was determined as 4200 nM. The results for the inhibition in data set [7] and in data set [10] were 60% and > 90%, respectively. Further, the inhibition result in [8] and in [11] was “Active” in each case. Moreover, the half-life (commonly the time in which the quantity being followed falls by half) at 75 µM in data set [9] is 1.36 h.

In the case of `O=c1oc(-c2cccc([N+](=O)[O-])c2)ns1`, the Ratio in the data set filed under Homo sapiens [1] was determined as 10.3 M⁻¹ s⁻¹; in the data set listed under Homo sapiens [2] it was 89; in data set [4], 913 M⁻¹ s⁻¹. Also, the inhibition entry in data set [3] is “tde”. The Kinact in data set [5] was found to be 0.00038 s⁻¹. Moreover, the inhibitory constant (Ki) in data set [6] is 420 nM.

Consider `CC(=O)N[C@H](Cc1ccccc1)C(=O)Nc1ccc(-c2nsc(=O)o2)cc1`, for which the Ratio in the data set filed under Homo sapiens [1] worked out at 0.7 M⁻¹ s⁻¹; in the data set listed under Homo sapiens [2], 215; in data set [4], 151 M⁻¹ s⁻¹. Also, the EC50 on 26S proteasome stood at 15400 nM. The inhibition in data set [7] is 40%; in [10], 65%. For the same compound, the inhibition entry in [8] and in [11] was “Active” in each case. The half-life at 75 µM in data set [9] stood at 0.878 h. Also, the Kinact in [5] turned out to be 0.00053 s⁻¹. Further, the Ki in data set [6] amounted to 3500 nM.

Turning to `CC(C)C[C@H](NC(=O)[C@H](Cc1ccccc1)NC(=O)c1cnccn1)B(O)O`, the inhibition in data set [12] is 90%; in [13], 58%.

In the case of `O=c1oc(-c2cccc(F)c2)ns1`, the Ratio in the data set filed under Homo sapiens [1] is 13.2 M⁻¹ s⁻¹; in the data set listed under Homo sapiens [2], 1.5; in [4], 20 M⁻¹ s⁻¹.

As for `O=c1oc(-c2cccc(CN3CCOCC3)c2)ns1`, the Ratio was found to be 2.3 M⁻¹ s⁻¹ in the data set filed under Homo sapiens [1], 93 in the data set listed under Homo sapiens [2] and 214 M⁻¹ s⁻¹ in [4]. For the same compound, in data set [3], the inhibition entry is “tde”. Moreover, the Kinact in data set [5] was determined as 0.00026 s⁻¹. Further, the Ki in [6] was found to be 1200 nM.

Consider `Cc1sc(-c2nsc(=O)o2)cc1[N+](=O)[O-]`, for which the Ratio in the data set filed under Homo sapiens [1] turned out to be 10.1 M⁻¹ s⁻¹; in the data set filed under Homo sapiens [2], 100; in data set [4] it was 1010 M⁻¹ s⁻¹. The IC50 – broadly, the concentration that inhibits the measured activity by half – in data set [14] turned out to be 220 nM. For the same compound, in data set [5], the Kinact was 0.00077 s⁻¹. The Ki in data set [6] came to 760 nM.

In the case of `O=c1oc(-c2ccccn2)ns1`, the Ratio worked out at 0.2 M⁻¹ s⁻¹ in the data set filed under Homo sapiens [1], 645 in the data set filed under Homo sapiens [2] and 129 M⁻¹ s⁻¹ in data set [4]. In addition, the Kinact in data set [5] worked out at 0.00025 s⁻¹. Further, the Ki in data set [6] amounted to 2000 nM.

Regarding `CC(C)(C)OC(=O)Nc1ccc(-c2nsc(=O)o2)cc1`, the Ratio in the data set listed under Homo sapiens [1] was determined as 2.4 M⁻¹ s⁻¹; in the data set listed under Homo sapiens [2] it was 142; in data set [4] it was 341 M⁻¹ s⁻¹. The Kinact in data set [5] worked out at 0.00037 s⁻¹. Further, the Ki in [6] was 1100 nM.

Regarding `O=c1oc(-c2ccccc2)ns1`, the Ratio in the data set filed under Homo sapiens [1] was 14.8 M⁻¹ s⁻¹; in the data set listed under Homo sapiens [2] it was 8; in [4], 118 M⁻¹ s⁻¹. Besides, the inhibition entry in data set [3] was “tde”. In addition, in data set [5], the Kinact amounted to 0.00093 s⁻¹. Moreover, the Ki in [6] amounted to 7900 nM.

With `O=c1oc(-c2ccc(-c3ccccc3)cc2)ns1`, the Ratio in the data set listed under Homo sapiens [1] was found to be 0.23 M⁻¹ s⁻¹; in the data set filed under Homo sapiens [2] it was 4750; in [4], 1090 M⁻¹ s⁻¹. In addition, the Kinact in data set [5] was 0.00154 s⁻¹. Moreover, in [6], the Ki amounted to 1400 nM.

With `[N-]=[N+]=Nc1ccc(-c2nsc(=O)o2)cc1`, the Ratio in the data set filed under Homo sapiens [1] was found to be 23.7 M⁻¹ s⁻¹; in the data set listed under Homo sapiens [2], 11; in data set [4], 263 M⁻¹ s⁻¹. Moreover, in [3], the inhibition result was “tde”. Also, in data set [5], the Kinact was found to be 0.00092 s⁻¹. The Ki in [6] was 3500 nM.

In the case of `O=c1oc(-c2cc(O)c(O)c(O)c2)ns1`, the Ratio in the data set filed under Homo sapiens [1] turned out to be 1.4 M⁻¹ s⁻¹; in the data set filed under Homo sapiens [2] it was 171; in [4] it was 239 M⁻¹ s⁻¹. For the same compound, the inhibition result in data set [3] is “tde”. Besides, the Kinact in [5] was 0.00042 s⁻¹. Besides, the Ki in data set [6] is 1700 nM.

As to `CC(=O)N[C@@H](Cc1ccccc1)C(=O)Nc1ccc(-c2nsc(=O)o2)cc1`, the Ratio in the data set filed under Homo sapiens [1] came to 0.13 M⁻¹ s⁻¹; in the data set filed under Homo sapiens [2], 1490; in [4], 193 M⁻¹ s⁻¹. Also, the inhibition result in [3] is “tde”. The Kinact in data set [5] was 0.0001 s⁻¹. For the same compound, in data set [6], the Ki came out at 520 nM.

Take `CC(=O)N[C@H](Cc1ccccc1)C(=O)Nc1cccc(-c2nsc(=O)o2)c1`: the Ratio came out at 0.34 M⁻¹ s⁻¹ in the data set filed under Homo sapiens [1], 19 in the data set listed under Homo sapiens [2] and 6.6 M⁻¹ s⁻¹ in data set [4].
